From ChEMBL document CHEMBL2086229, “Synthesis and biological activities of 4-substituted pyrrolo[2,3-a]carbazole Pim kinase inhibitors” (Eur J Med Chem, 2012)
Active and inactive are the calls of the source. The calls are words filed in the database; no cut-off is given here.

Assays:
[1] = Antiproliferative activity against human fibroblasts after 48 hrs by resazurin reduction test; format: cell-based; conditions: Fibroblast
Outline: (§1)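 Cells kept as monolayers in Glutamax MEM with Earle's salts, 10% fetal calf serum, sodium pyruvate, non-essential amino acids and gentamicin, 37 °C, 5% CO2. Seeded at 5 × 10³ cells/well, adhered 16 h, then given drug from 20 mM DMSO stock for 48 h continuously. Resazurin (25 μg/mL, 1 h, 37 °C) fluorescence read at ex 530/em 590 nm. IC50 taken from concentration–survival curve versus control wells, blank subtracted.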

[2] = test system: DU-145; test: Antiproliferative activity against human DU145 cells after 48 hrs by resazurin reduction test; format: functional, cell-based; outline: as §1
[3] = target: Serine/threonine-protein kinase pim-2 (Homo sapiens) (UniProt Q9P1W9); test: Inhibition of human Pim2 using RSRHSSYPAGT as substrate assessed as residual activity at 1 uM
Chain of Serine/threonine-protein kinase pim-2 (Homo sapiens) (Q9P1W9 whole entry, looked up): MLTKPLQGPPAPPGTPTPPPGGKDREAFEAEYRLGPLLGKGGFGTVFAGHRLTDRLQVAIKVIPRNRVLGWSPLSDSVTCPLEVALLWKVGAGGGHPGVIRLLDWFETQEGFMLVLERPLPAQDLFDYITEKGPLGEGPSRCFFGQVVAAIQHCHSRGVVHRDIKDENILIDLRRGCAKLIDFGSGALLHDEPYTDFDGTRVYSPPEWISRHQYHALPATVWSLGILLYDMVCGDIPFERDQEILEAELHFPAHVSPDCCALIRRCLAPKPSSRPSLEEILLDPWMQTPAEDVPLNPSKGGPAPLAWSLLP

[4] = target: T1, Serine/threonine-protein kinase pim-3 (Homo sapiens, UniProt Q86V86); test: Inhibition of human Pim3 using RSRHSSYPAGT as substrate
[5] = target: T1, Serine/threonine-protein kinase pim-3; test: Inhibition of human Pim3 using RSRHSSYPAGT as substrate assessed as residual activity at 10 uM
[6] = target: T1, Serine/threonine-protein kinase pim-3; test: Inhibition of human Pim3 using RSRHSSYPAGT as substrate assessed as residual activity at 1 uM
[7] = target: T2, Serine/threonine-protein kinase pim-1 (Homo sapiens, UniProt P11309); test: Inhibition of human Pim1 using RSRHSSYPAGT as substrate
Target sequence in this assay (P11309 whole entry): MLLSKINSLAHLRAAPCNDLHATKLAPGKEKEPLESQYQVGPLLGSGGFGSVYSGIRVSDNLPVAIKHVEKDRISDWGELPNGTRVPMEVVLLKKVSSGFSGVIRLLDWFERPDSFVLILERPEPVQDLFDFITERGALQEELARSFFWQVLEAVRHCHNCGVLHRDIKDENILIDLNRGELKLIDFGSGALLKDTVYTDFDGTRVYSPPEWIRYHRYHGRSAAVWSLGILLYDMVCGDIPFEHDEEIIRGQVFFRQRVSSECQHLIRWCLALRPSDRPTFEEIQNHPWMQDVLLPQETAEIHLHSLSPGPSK

[8] = target: T2, Serine/threonine-protein kinase pim-1; test: Inhibition of human Pim1 using RSRHSSYPAGT as substrate assessed as residual activity at 1 uM
Target sequence in this assay (P11309 whole entry, looked up): as the sequence (P11309 whole entry) above

[9] = test system: PA-1; test: Antiproliferative activity against human PA1 cells after 48 hrs by resazurin reduction test; format: functional, cell-based; outline: as §1
[10] = test system: PC-3; test: Antiproliferative activity against human PC3 cells after 48 hrs by resazurin reduction test; format: functional, cell-based; outline: as §1
[11] = target: Serine/threonine-protein kinase pim-2 (Homo sapiens) (UniProt Q9P1W9); test: Inhibition of human Pim2 using RSRHSSYPAGT as substrate assessed as residual activity at 10 uM
[12] = target: T2, Serine/threonine-protein kinase pim-1; test: Inhibition of human Pim1 using RSRHSSYPAGT as substrate assessed as residual activity at 10 uM
Target sequence in this assay (P11309 whole entry, looked up): as the sequence (P11309 whole entry) above

[13] = test system: PA-1; test: Antiproliferative activity against human PA1 cells assessed as growth inhibition at 1 uM after 48 hrs by resazurin reduction test; format: functional, cell-based
Outline: (§2)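 PA1 and PC3 cells seeded at 5 × 10³ per well, adhered 16 h, then exposed 48 h continuously to a single drug concentration (1 or 10 μM) from 20 mM DMSO stock. Growth read by resazurin reduction (25 μg/mL, 1 h, 37 °C), fluorescence ex 530/em 590 nm, as survival relative to control wells after blank subtraction.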

[14] = test system: PC-3; test: Antiproliferative activity against human PC3 cells assessed as growth inhibition at 10 uM after 48 hrs by resazurin reduction test; format: functional, cell-based; outline: as §2
[15] = test system: PC-3; test: Antiproliferative activity against human PC3 cells assessed as growth inhibition at 1 uM after 48 hrs by resazurin reduction test; format: functional, cell-based; outline: as §2
[16] = test system: PA-1; test: Antiproliferative activity against human PA1 cells assessed as growth inhibition at 10 uM after 48 hrs by resazurin reduction test; format: functional, cell-based; outline: as §2

Compound | IC50 [1] [µM] | IC50 ([2]; DU-145, 48 h) [µM] | Activity [3] [%] | IC50 [4] [µM] | Activity [5] [%] | Activity [6] [%] | IC50 [7] [µM] | Activity [8] [%] | IC50 ([9]; PA-1, 48 h) [µM] | IC50 ([10]; PC-3, 48 h) [µM] | Activity [11] [%] | Activity [12] [%] | growth inhibition (GI) [13] | growth inhibition (GI) [14] | growth inhibition (GI) [15] | growth inhibition (GI) [16] | growth inhibition (GI) [2] | growth inhibition (GI) [9] | growth inhibition (GI) [10]
O=Cc1c[nH]c2c1ccc1c3ccccc3[nH]c12 | 21 | – | – | – | – | – | – | – | – | – | – | – | – | – | – | – | – | – | –
COC(=O)c1cc2c3ccccc3[nH]c2c2[nH]ccc12 | 8 | > 50 | 95 | 0.5 | 24 | 47 | 3 | 57 | 27 | 6 | 75 | 15 | – | – | – | – | – | – | –
Nc1cccc2[nH]c3c(cc(C(=O)O)c4cc[nH]c43)c12 | – | – | 101 | – | 55 | 103 | – | 103 | – | – | 89 | 87 | inactive | inactive | inactive | inactive | – | – | –
COC(=O)c1cc2c([nH]c3cccc(N)c32)c2[nH]ccc12 | – | – | 93 | 0.41 | 16 | 40 | – | 90 | – | – | 77 | 39 | – | – | – | – | inactive | inactive | inactive
O=C(O)c1cc2c3ccccc3[nH]c2c2[nH]ccc12 | – | – | 100 | – | 65 | 101 | – | 90 | – | – | 93 | 70 | inactive | inactive | inactive | inactive | – | – | –
